Consider five molecules from paper PMC2743929 (Cell calcium, 2009).

pKd: −log10 of the molar value. A value given as a limit tells only on which side of the number the result lay.

The test system of test [1] is native skeletal muscle RyR1. The experiment in a line: [3H]ryanodine binding to SR vesicles. To be noted: for Ryanodine binding: mean ±SEM, SEM. In kind it is biochemical.
Test [2] deals with native skeletal muscle RyR1. The experiment in a line: Ca2+ release from SR vesicles. In kind it is biochemical. An outline of the steps: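 SR vesicles in 100mM KH₂PO₄ (pH7), 4mM MgCl₂, 1mM Na₂ATP, 0.5mM antipyrylazo III; extravesicular Ca²⁺ followed as OD at 710nm. Additions in sequence: 1μM thapsigargin, then peptide, then 5μM ruthenium red, then 1.5μg/ml A23187. n=3; paired or unpaired Student's t-test, P<0.05.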

The subject of another test is native RyR1. Briefly: Single channel recording in lipid bilayers. In kind it is biochemical. The note with it: for effect on RyR1 channel activity (open probability), in words: n=3 (Fig. 6). An outline of the steps: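 Native RyR1 vesicles fused into lipid bilayers. After incorporation, cis contained 230mM CsCH₃O₃S, 20mM CsCl, 10mM TES, 500mM mannitol, 100μM free Ca²⁺, pH7.4; trans was made symmetrical at 230mM CsCH₃O₃S. Potential alternated between -40 and +40mV every 30s. Open probability from one to two 30s periods, with threshold ~20% of maximal conductance. Control, then 100μM peptide; n=3.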

Test [3] concerns ASI(-)RyR1-expressing dyspedic myotubes. Briefly: Intracellular Ca2+ measurement. In kind it is cell-based, mice. The note with it: 500μM, 45s application (Fig. 2). An outline of the steps: (§1)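 RyR1-null mouse myotubes in primary culture; nuclear cDNA injection where applicable, expressing cells marked by co-injected cherry red cDNA (0.005μg/μl). Loaded 25min at room temperature with 5μM fura-FF AM in HEPES Ringer's, pH7.4. Ratio 340/380nm (510nm emission) every 350ms. Sequence: 500μM 4-cmc for 45s, 60s wash, zero-Ca²⁺ ICE for 120s, then 10mM Ca²⁺ plus 10μM ionomycin. Peak responses compared by ANOVA/Dunnett's test.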

Test [4] has as its system non-expressing dyspedic (RyR1-null) myotubes. Briefly: Intracellular Ca2+ measurement. In kind it is cell-based, mice. The note with it: 500μM (Fig. 2B). The procedure, abridged:
as §1

In test [5] the test system is ASI(+)RyR1-expressing dyspedic myotubes. The experiment in a line: Intracellular Ca2+ measurement. The note with it: 500μM, 45s application (Fig. 2). In kind it is cell-based, mice. An outline of the steps: as §1
The conditions of test [6]: low to moderate affinity Ca2+ dye; stated property, no reference given; cited from earlier work.
The mark [7] stands for this setting: substance alone, 10μM Ca2+, versus control, n=3 (Fig. 5A, 7).

Turning to “^3471TADSKSKMAK-----------SGGSDQERTAAKLRG^3500 [ASI(mutant)]”, the “effect on [3H]ryanodine binding, in words” value in test [1] (setting [7]) is “only marginally increased”. Also, in test [2] (10μM peptide, n=3 (Fig. 5E)), the “effect on Ca2+ release from SR vesicles, in words” value is “did not increase”. Besides, in test [2] (100μM peptide, n=3 (Fig. 5C-E)), the “effect on initial Ca2+ release from SR vesicles, in words” value is “small increase”. Also, in the test on native RyR1 (data not shown), the “effect on channel activity, in words” value is listed as “no effect”.
As for `Cc1cc(O)ccc1Cl` [4-cmc, 4-chloro-m-cresol], the “effect on intracellular Ca2+, in words” value is given as “rapid increase” in test [3], “not in non-expressing dyspedic myotubes” in test [4] and “rapid increase” in test [5].
With `CC(=O)OCOC(=O)CN(CC(=O)OCOC(C)=O)c1cc2oc(-c3ncc(C(=O)OCOC(C)=O)o3)cc2cc1OCCOc1c(N(CC(=O)OCOC(C)=O)CC(=O)OCOC(C)=O)ccc(F)c1F` [fura-FF], the negative-log Kd (pKd) in test [6] was 5.26.
As for “^3471TADSKSKMAK-----------SGGSDQERTKKKRRG^3500 [ASI(-)]”, the “effect on [3H]ryanodine binding if channels first activated by 100μM peptide A, in words” value in test [1] (10μM Ca2+, competition (Fig. 7A&B)) is “failed to significantly increase”. Further, the “[3H]ryanodine binding achievable” value in test [1] (10μM caffeine plus 100μM peptide, 10μM Ca2+ (Fig. 7C)) was above 250 % control. For the same molecule, the “effect on [3H]ryanodine binding, in words” value in test [1] (100μM peptide, [Ca2+] ≥10μM, n=3 (Fig. 8A)) is recorded as “significantly increased”; in test [1] (setting [7]), “significantly increased”. In addition, the Ryanodine binding in test [1] (500μM ASI(-) plus 100μM DP4) is reported as 339±32 % control; in test [1] (500μM peptide alone, SR vesicles, 37°C, 15nM [3H]ryanodine), 190±1 % of control. The “effect on Ca2+ release from SR vesicles, in words” value in test [2] (initial rate, peptide minus thapsigargin, n=3 (Fig. 5B&E)) is “significantly increased”. For the same molecule, the “effect on RyR1 channel activity (open probability), in words” value in the test with native RyR1 (+40mV, 100μM peptide) is given as “significant inhibition”; with native RyR1 (-40mV), “significant activation”.
For `Cn1c(=O)c2c(ncn2C)n(C)c1=O` [Caffeine, caffeine, reference compound], the “effect on [3H]ryanodine binding, in words” value in test [1] (setting [7]) is listed as “significantly increases”.
